“Also recorded” adds a separate entry of the source. Like-named read-outs stand apart in the source and are kept apart here.
Test system: patients with relapsed/refractory lymphoma
Type: in vivo, human
Conditions: for Drug-related AE: Skin/SC tissue disorders / Drug-related grade ⩾3 AE: Skin/SC tissue disorders: MedDRA SOC; for Drug-related grade ⩾3 AE: Renal failure: includes renal failure acute; for Drug-related AE: PN NEC: peripheral neuropathy, high-level term
Outline: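 Open-label phase 1 in patients with relapsed/refractory lymphoma after ⩾2 prior therapies. Dosing started at one patient per level with doubling from 0.125 to 1.0 mg/m2, then followed a 3+3 schema up to 3.11 mg/m2. DLTs were assessed in cycle 1, and AEs were graded by NCI-CTCAE v3.0.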

## CC(C)C[C@H](NC(=O)CNC(=O)c1cc(Cl)ccc1Cl)B(O)O [ixazomib]
1.76 mg/m^2 cohort
  DLTs in cycle 1: one grade 4 neutropenia
2.34 mg/m^2 cohort
  DLTs in cycle 1: DLTs occurred in one of six DLT-evaluable patients
3.11 mg/m^2 cohort
  DLTs in cycle 1: two DLTs occurred in four DLT-evaluable patients
DLT-evaluable population, 28 patients
  Patients who reported DLTs: Four
IV, days 1, 8 and 15 of 28-day cycles
  MTD (maximum tolerated dose): 2.34 mg/m^2
All doses, Total (n=30)
  Drug-related AE: Skin/SC tissue disorders: 8 (27) n (%)
  Drug-related grade ⩾3 AE: Skin/SC tissue disorders: 2 (7) n (%)
  Drug-related AE: Abdominal pain: 5 (17) n (%)
  Drug-related AE: Any AE: 30 (100) n (%)
  Drug-related AE: Arthralgia: 3 (10) n (%)
  Drug-related AE: Chills: 4 (13) n (%)
  Drug-related AE: Constipation: 3 (10) n (%)
  Drug-related AE: Cough: 4 (13) n (%)
  Drug-related AE: Decreased appetite: 6 (20) n (%)
  Drug-related AE: Decreased platelet count: 3 (10) n (%)
  Drug-related AE: Diarrhea: 10 (33) n (%)
  Drug-related AE: Dysgeusia: 4 (13) n (%)
  Drug-related AE: Fatigue: 13 (43) n (%)
  Drug-related AE: Headache: 6 (20) n (%)
  Drug-related AE: Hypokalemia: 4 (13) n (%)
  Drug-related AE: Lymphopenia: 4 (13) n (%)
  Drug-related AE: Nausea: 8 (27) n (%)
  Drug-related AE: Neutropenia: 6 (20) n (%)
  Drug-related AE: Oral herpes: 4 (13) n (%)
  Drug-related AE: Pain in extremity: 3 (10) n (%)
  Drug-related AE: Paresthesia: 3 (10) n (%)
  Drug-related AE: Peripheral edema: 4 (13) n (%)
  Drug-related AE: Pyrexia: 5 (17) n (%)
  Drug-related AE: Thrombocytopenia: 8 (27) n (%)
  Drug-related AE: Vomiting: 8 (27) n (%)
  Drug-related grade ⩾3 AE: Any grade ⩾3 AE: 14 (47) n (%)
  Drug-related grade ⩾3 AE: Dehydration: 2 (7) n (%)
  Drug-related grade ⩾3 AE: Diarrhea: 3 (10) n (%)
  Drug-related grade ⩾3 AE: Lymphopenia: 2 (7) n (%)
  Drug-related grade ⩾3 AE: Neutropenia: 6 (20) n (%)
  Drug-related grade ⩾3 AE: Thrombocytopenia: 4 (13) n (%)
  Drug-related grade ⩾3 AE: Renal failure: 2 (7) n (%)
  Drug-related AE: PN NEC: 4 (13) n (%)
Dose 1.4 mg/m^2 (n=4)
  Drug-related AE: Skin/SC tissue disorders: 1 n
  Drug-related grade ⩾3 AE: Skin/SC tissue disorders: 0 n
  Drug-related AE: Abdominal pain: 0 n
  Drug-related AE: Any AE: 4 n
  Drug-related AE: Arthralgia: 0 n
  Drug-related AE: Chills: 0 n
  Drug-related AE: Constipation: 0 n
  Drug-related AE: Cough: 0 n
  Drug-related AE: Decreased appetite: 1 n
  Drug-related AE: Decreased platelet count: 0 n
  Drug-related AE: Diarrhea: 0 n
  Drug-related AE: Dysgeusia: 1 n
  Drug-related AE: Fatigue: 2 n
  Drug-related AE: Headache: 0 n
  Drug-related AE: Hypokalemia: 0 n
  Drug-related AE: Lymphopenia: 1 n
  Drug-related AE: Nausea: 1 n
  Drug-related AE: Neutropenia: 1 n
  Drug-related AE: Oral herpes: 1 n
  Drug-related AE: Pain in extremity: 0 n
  Drug-related AE: Paresthesia: 1 n
  Drug-related AE: Peripheral edema: 0 n
  Drug-related AE: Pyrexia: 0 n
  Drug-related AE: Thrombocytopenia: 2 n
  Drug-related AE: Vomiting: 0 n
  Drug-related grade ⩾3 AE: Any grade ⩾3 AE: 3 n
  Drug-related grade ⩾3 AE: Dehydration: 0 n
  Drug-related grade ⩾3 AE: Diarrhea: 0 n
  Drug-related grade ⩾3 AE: Lymphopenia: 0 n
  Drug-related grade ⩾3 AE: Neutropenia: 1 n
  Drug-related grade ⩾3 AE: Thrombocytopenia: 1 n
  Drug-related grade ⩾3 AE: Renal failure: 0 n
  Drug-related AE: PN NEC: 0 n
Dose 1.76 mg/m^2 (n=7)
  Drug-related AE: Skin/SC tissue disorders: 2 n
  Drug-related grade ⩾3 AE: Skin/SC tissue disorders: 0 n
  Drug-related AE: Abdominal pain: 1 n
  Drug-related AE: Any AE: 7 n
  Drug-related AE: Arthralgia: 0 n
  Drug-related AE: Chills: 2 n
  Drug-related AE: Constipation: 0 n
  Drug-related AE: Cough: 2 n
  Drug-related AE: Decreased appetite: 1 n
  Drug-related AE: Decreased platelet count: 1 n
  Drug-related AE: Diarrhea: 3 n
  Drug-related AE: Dysgeusia: 2 n
  Drug-related AE: Fatigue: 4 n
  Drug-related AE: Headache: 2 n
  Drug-related AE: Hypokalemia: 1 n
  Drug-related AE: Lymphopenia: 0 n
  Drug-related AE: Nausea: 3 n
  Drug-related AE: Neutropenia: 1 n
  Drug-related AE: Oral herpes: 1 n
  Drug-related AE: Pain in extremity: 0 n
  Drug-related AE: Paresthesia: 0 n
  Drug-related AE: Peripheral edema: 1 n
  Drug-related AE: Pyrexia: 3 n
  Drug-related AE: Thrombocytopenia: 2 n
  Drug-related AE: Vomiting: 4 n
  Drug-related grade ⩾3 AE: Any grade ⩾3 AE: 3 n
  Drug-related grade ⩾3 AE: Dehydration: 0 n
  Drug-related grade ⩾3 AE: Diarrhea: 0 n
  Drug-related grade ⩾3 AE: Lymphopenia: 0 n
  Drug-related grade ⩾3 AE: Neutropenia: 1 n
  Drug-related grade ⩾3 AE: Thrombocytopenia: 1 n
  Drug-related grade ⩾3 AE: Renal failure: 0 n
  Drug-related AE: PN NEC: 2 n
Dose 2.34 mg/m^2 (n=10)
  Drug-related AE: Skin/SC tissue disorders: 4 n
  Drug-related grade ⩾3 AE: Skin/SC tissue disorders: 1 n
  Drug-related AE: Abdominal pain: 2 n
  Drug-related AE: Any AE: 10 n
  Drug-related AE: Arthralgia: 1 n
  Drug-related AE: Chills: 1 n
  Drug-related AE: Constipation: 0 n
  Drug-related AE: Cough: 1 n
  Drug-related AE: Decreased appetite: 0 n
  Drug-related AE: Decreased platelet count: 0 n
  Drug-related AE: Diarrhea: 2 n
  Drug-related AE: Dysgeusia: 1 n
  Drug-related AE: Fatigue: 2 n
  Drug-related AE: Headache: 1 n
  Drug-related AE: Hypokalemia: 0 n
  Drug-related AE: Lymphopenia: 2 n
  Drug-related AE: Nausea: 1 n
  Drug-related AE: Neutropenia: 3 n
  Drug-related AE: Oral herpes: 1 n
  Drug-related AE: Pain in extremity: 2 n
  Drug-related AE: Paresthesia: 1 n
  Drug-related AE: Peripheral edema: 2 n
  Drug-related AE: Pyrexia: 2 n
  Drug-related AE: Thrombocytopenia: 2 n
  Drug-related AE: Vomiting: 1 n
  Drug-related grade ⩾3 AE: Any grade ⩾3 AE: 4 n
  Drug-related grade ⩾3 AE: Dehydration: 0 n
  Drug-related grade ⩾3 AE: Diarrhea: 0 n
  Drug-related grade ⩾3 AE: Lymphopenia: 1 n
  Drug-related grade ⩾3 AE: Neutropenia: 3 n
  Drug-related grade ⩾3 AE: Thrombocytopenia: 1 n
  Drug-related grade ⩾3 AE: Renal failure: 0 n
  Drug-related AE: PN NEC: 0 n
Dose 3.11 mg/m^2 (n=5)
  Drug-related AE: Skin/SC tissue disorders: 0 n
  Drug-related grade ⩾3 AE: Skin/SC tissue disorders: 0 n
  Drug-related AE: Abdominal pain: 2 n
  Drug-related AE: Any AE: 5 n
  Drug-related AE: Arthralgia: 2 n
  Drug-related AE: Chills: 1 n
  Drug-related AE: Constipation: 3 n
  Drug-related AE: Cough: 1 n
  Drug-related AE: Decreased appetite: 3 n
  Drug-related AE: Decreased platelet count: 2 n
  Drug-related AE: Diarrhea: 4 n
  Drug-related AE: Dysgeusia: 0 n
  Drug-related AE: Fatigue: 2 n
  Drug-related AE: Headache: 1 n
  Drug-related AE: Hypokalemia: 2 n
  Drug-related AE: Lymphopenia: 1 n
  Drug-related AE: Nausea: 2 n
  Drug-related AE: Neutropenia: 1 n
  Drug-related AE: Oral herpes: 1 n
  Drug-related AE: Pain in extremity: 1 n
  Drug-related AE: Paresthesia: 0 n
  Drug-related AE: Peripheral edema: 1 n
  Drug-related AE: Pyrexia: 0 n
  Drug-related AE: Thrombocytopenia: 1 n
  Drug-related AE: Vomiting: 3 n
  Drug-related grade ⩾3 AE: Any grade ⩾3 AE: 3 n
  Drug-related grade ⩾3 AE: Dehydration: 2 n
  Drug-related grade ⩾3 AE: Diarrhea: 3 n
  Drug-related grade ⩾3 AE: Lymphopenia: 1 n
  Drug-related grade ⩾3 AE: Neutropenia: 1 n
  Drug-related grade ⩾3 AE: Thrombocytopenia: 1 n
  Drug-related grade ⩾3 AE: Renal failure: 2 n
  Drug-related AE: PN NEC: 1 n
Dose 0.125–1.0 mg/m^2 (n=4)
  Drug-related AE: Skin/SC tissue disorders: 1 n
  Drug-related grade ⩾3 AE: Skin/SC tissue disorders: 1 n
  Drug-related AE: Abdominal pain: 0 n
  Drug-related AE: Any AE: 4 n
  Drug-related AE: Arthralgia: 0 n
  Drug-related AE: Chills: 0 n
  Drug-related AE: Constipation: 0 n
  Drug-related AE: Cough: 0 n
  Drug-related AE: Decreased appetite: 1 n
  Drug-related AE: Decreased platelet count: 0 n
  Drug-related AE: Diarrhea: 1 n
  Drug-related AE: Dysgeusia: 0 n
  Drug-related AE: Fatigue: 3 n
  Drug-related AE: Headache: 2 n
  Drug-related AE: Hypokalemia: 1 n
  Drug-related AE: Lymphopenia: 0 n
  Drug-related AE: Nausea: 1 n
  Drug-related AE: Neutropenia: 0 n
  Drug-related AE: Oral herpes: 0 n
  Drug-related AE: Pain in extremity: 0 n
  Drug-related AE: Paresthesia: 1 n
  Drug-related AE: Peripheral edema: 0 n
  Drug-related AE: Pyrexia: 0 n
  Drug-related AE: Thrombocytopenia: 1 n
  Drug-related AE: Vomiting: 0 n
  Drug-related grade ⩾3 AE: Any grade ⩾3 AE: 1 n
  Drug-related grade ⩾3 AE: Dehydration: 0 n
  Drug-related grade ⩾3 AE: Diarrhea: 0 n
  Drug-related grade ⩾3 AE: Lymphopenia: 0 n
  Drug-related grade ⩾3 AE: Neutropenia: 0 n
  Drug-related grade ⩾3 AE: Thrombocytopenia: 0 n
  Drug-related grade ⩾3 AE: Renal failure: 0 n
  Drug-related AE: PN NEC: 1 n
All doses
  Patients with grade ⩾3 neutropenia who required growth factor support: 2/6
  Patients with grade ⩾3 thrombocytopenia who required platelet transfusions: 0/4
All doses, n=30
  AEs of Skin and subcutaneous tissue disorders (MedDRA System Organ Class), patients: 27%
  Drug-related AE: diarrhea, patients: 33%
  Drug-related AE: fatigue, patients: 43%
  Drug-related AE: nausea, patients: 27%
  Drug-related AE: thrombocytopenia, patients: 27%
  Drug-related AE: vomiting, patients: 27%
  Drug-related grade ⩾3 AE: diarrhea, patients: 10%
  Drug-related grade ⩾3 AE: neutropenia, patients: 20%
  Drug-related grade ⩾3 AE: thrombocytopenia, patients: 13%
  Drug-related rash, patients: 17%
  Grade ⩾3 PN: no grade ⩾3 events were reported; also recorded: no patient had grade ⩾3 PN
  Patients who experienced serious AEs: Eight
  Patients with drug-related grade ⩾3 AEs: 47%
All doses, n=30, data cut-off 1 March 2013
  Discontinuation of ixazomib due to AEs: 10%
all-cause, all doses, n=30
  Patients with grade ⩾3 AEs: 73%
Grade 1 or 2, all doses, n=30
  Drug-related peripheral neuropathy (PN), patients: 13%

Reference: PMC4220649 (Blood Cancer Journal, 2014)
